# TRPML3 agonist: human TRPML3 channel agonists, primary screen, cell-based, HEK293 TRPML3-YFP, Fluo-8 calcium fluorescence, 3 µM | 100% = the carbachol control signal | activation, % at 3 µM | 0.29% of 220,000 active;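 active means activation above its plate's cutoff, the mean activation of the plate's test wells plus 3 SD, cut at about 12% in these data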;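 further: 0% = DMSO only wells and 100% = carbachol wells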
#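 system = HEK293 cells stably carrying human TRPML3-YFP | doses = one concentration, 3 µM nominal, 0.3% DMSO | timing = dye loading 1 h 37 °C then 30 min ambient, 125 s read | detection = Fluo-8 calcium dye fluorescence, ex 470-495, em 515-575 nm | benchmarks = high control carbachol 87 µM, low control DMSO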
# OXTR ag: human OXTR agonists, primary screen, fluorescence, CHO-OTR cells, Fluo-8 calcium; Oxytocin receptor (Homo sapiens), P30559; Fluo-8 calcium fluorescence; normalized: DMSO 0%, oxytocin 100%; activation, % at 3 µM; 0.32% of 320,000 active; AID 2435, 2010;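 active means activation above the mean of all tested compounds plus 3 SD, cutoff set per screening run, cut at about 20% in these data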;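 further: peak over basal fluorescence ratio from a 100 s FLIPR kinetic read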
# V1R ag counter: agonists of human V1a receptor, primary screen, counter-screen for OXTR agonist project, fluorescence, CHO-V1R cells | AID 2797, 2010 | Vasopressin V1a receptor (Homo sapiens), P37288 | Fluo-8 calcium fluorescence, agonist mode; 0% DMSO, 100% 3 nM vasopressin | activation, % at 3 µM | 0.25% of 320,000 active;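 active means activation above the mean activation of all tested compounds plus 3 SD, per screening run, cut at about 20% in these data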;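 further: signal is peak over basal fluorescence ratio across a 100 second FLIPR read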
# Target sequence (P37288 whole entry, looked up): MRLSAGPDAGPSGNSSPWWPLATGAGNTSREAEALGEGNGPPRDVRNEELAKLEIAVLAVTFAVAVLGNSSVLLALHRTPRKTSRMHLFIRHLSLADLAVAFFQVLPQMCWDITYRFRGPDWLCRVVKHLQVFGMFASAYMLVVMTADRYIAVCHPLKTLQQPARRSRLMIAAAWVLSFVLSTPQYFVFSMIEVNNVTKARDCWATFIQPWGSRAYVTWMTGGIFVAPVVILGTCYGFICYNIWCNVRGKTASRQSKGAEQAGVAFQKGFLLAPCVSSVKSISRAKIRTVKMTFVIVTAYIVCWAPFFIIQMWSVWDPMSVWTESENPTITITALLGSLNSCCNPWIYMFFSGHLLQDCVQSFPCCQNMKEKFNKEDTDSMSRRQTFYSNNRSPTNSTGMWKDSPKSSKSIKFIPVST
# OXTR potentiate: human OXTR potentiators, primary screen, fluorescence, CHO-OTR cells, Fluo-8 calcium; 0.061% of 320,000 active; Oxytocin receptor (Homo sapiens), P30559; AID 2445, 2010; Fluo-8 calcium fluorescence, potentiator mode; 0% = oxytocin EC15, 100% = EC100; activation, % at 3 µM;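 active means activation above that plate's cutoff, the mean activation of tested compounds plus 3 SD, cut at about 6.6% in these data, passing the limit was not always enough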;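 further: 100% uses oxytocin at 75 nM as the full agonist control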
#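 test system = CHO-OTR cells, human receptor | compound = single-point 3.0 µM | schedule = 6 min compound pre-incubation at room temperature, 100 s kinetic read | signal = Fluo-8 no-wash calcium dye fluorescence, excitation 470-495 nm, emission 515-575 nm | repeats = single well per compound, singlicate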
# zfTRPN1 agonist: zebrafish TRPN1 channel agonists, primary screen, cell-based, HEK293, calcium fluorescence. transient receptor potential cation channel N1 (TRPN1/NompC), Danio rerio. HEK293 zebrafish TRPN1-YFP, Fluo-8 calcium fluorescence; 100% = response to 87 µM carbachol. activation, % at 3 µM. 0.18% of 220,000 active. AID 1424, 2008;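 active means activation above its plate's cutoff, the mean activation of test wells on that plate plus 3 SD, cut at about 19% in these data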;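 further: 0% = DMSO alone and 100% = 87 µM carbachol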
#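 Control set: carbachol 87 µM as high control, DMSO as low control; system: HEK293 stable line with zebrafish TRPN1-YFP; read-out: % activation versus carbachol response; detection: intracellular calcium fluorescence with Fluo-8; doses: single test compound dose, 3 µM nominal, 0.3% DMSO; schedule: dye 1 h 37 °C plus 30 min RT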
# TRPN1 counter: zebrafish TRPN1 channel agonists, counter-screen for TRPML3 agonist project, cell-based, HEK293 TRPN1-YFP, Fluo-8 calcium; Fluo-8 calcium fluorescence; scaled: carbachol wells 100%, DMSO wells 0%; 10% of 310 active; shares compounds with TRPML3 agonist; activation, % at 3 µM; AID 1525, 2009;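 active means mean activation over replicates above a set limit taken from the earlier TRPN1 channel primary screen, cut at about 19% in these data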;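 further: 100% = carbachol and 0% = 0.3% DMSO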
# TRPML3 confirm: human TRPML3 channel agonists, confirmation, cell-based, HEK293 TRPML3-YFP, Fluo-8 calcium, triplicate; Fluo-8 calcium fluorescence; 100% set by carbachol, 0% by DMSO; AID 1526, 2009; 80% of 310 active; shares compounds with TRPML3 agonist; activation, % at 3 µM;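 active means activation above a set limit derived from the earlier primary screen, cut at about 12% in these data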
# OXTR agonist cf: human OXTR agonists, confirmation, fluorescence, CHO-OTR cells, triplicate. Fluo-8 calcium fluorescence, agonist. shares compounds with OXTR ag. activation, % at 3 µM. 20% of 390 active;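 active means mean activation above about 20% derived from the earlier single-dose screen, limit read from the data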;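 further: peak over minimum fluorescence ratio per well during a 100 second FLIPR read; 0% = DMSO alone and 100% = oxytocin high control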
# V1aR counter 3x: V1a receptor agonists, calcium signal, counter-screen for OXTR agonist project, triplicate, fluorescence, CHO-V1R cells | AID 434991, 2010 | shares compounds with OXTR ag | Fluo-8 calcium fluorescence | activation, % at 3 µM | 10% of 390 active;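 active means mean activation over triplicate exceeds the hit threshold set in the earlier primary screen, cut at about 20% in these data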;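 further: peak over basal fluorescence ratio within a 100 second read; 0% = DMSO alone and 100% = 3 nM vasopressin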
# * hit, by the source's call; . = no result shown. Shown are actives, neighbours in structure and some others; about 0.58% of the full set was active somewhere.
SMILES,TRPML3 agonist,OXTR ag,V1R ag counter,OXTR potentiate,zfTRPN1 agonist,TRPN1 counter,TRPML3 confirm,others
Cc1cc(C)c(S(=O)(=O)c2ccccc2C)c(SCC(C)C)n1,0.8,-1.0,0.1,-13.1,-0.2,.,.,
Cc1cccc(OC(C)C(=O)N2CCN(Cc3ccc4c(c3)OCO4)CC2)c1 (stereo not drawn),.,-0.1,2.4,-7.7,.,.,.,
C[C@@H]1CN([C@H](C)CO)C(=O)c2cc(NC(=O)Nc3ccc(C(F)(F)F)cc3)ccc2O[C@H]1CN(C)S(=O)(=O)c1cccs1,.,2.2,2.0,-5.9,.,.,.,
CCN(CC)C(=O)C1CCN(c2ncnc3c2cnn3-c2ccc(C)cc2C)CC1,0.7,-1.2,-1.2,-12.4,0.5,.,.,
CCn1c(=O)c(C(=O)Nc2ncccc2C)c(O)c2ccccc21,2.8,31.7*,19.8,-5.7,14.2,.,.,OXTR agonist cf=6.5;V1aR counter 3x=32.8*
CCOC(=O)c1c(CSc2ccc(CC)cc2)oc2ccc(O)c(CN(C)C)c12,.,25.1*,14.1,-17.6,.,.,.,OXTR agonist cf=1.5;V1aR counter 3x=4.4
Cc1ccc(S(=O)(=O)c2c(C)nn(C(C)(C)C)c2OC(=O)C2CCCC2)cc1,32.1*,1.1,0.8,-12.2,2.3,2.1,23.9*,
COc1cc(/C=C2\SC(=S)N(NC(=O)c3ccc(O)cc3)C2=O)ccc1O,.,63.7*,25.3*,-9.7,.,.,.,
COc1ccc(/C=C(/NC(=O)c2ccccc2)C(=O)N2CCCC2)cc1OC,.,28.1*,1.9,-13.2,.,.,.,OXTR agonist cf=0.6;V1aR counter 3x=0.1
CCOc1ccc(N(CC(=O)O)S(=O)(=O)c2ccc(F)cc2)cc1,0.8,-0.3,0.2,-9.1,69.8*,.,.,
CCCc1nnc(NC(=O)CN2C(=O)c3ccccc3C2=O)s1,-0.1,2.1,1.2,-5.4,0.0,.,.,
CCSc1c([N+](=O)[O-])c(=O)n(-c2ccccc2)c2ccccc12,.,-3.4,-0.9,-2.2,.,.,.,
COC(=O)c1sc(NC(=O)c2cc(-c3ccccc3)nc3ccccc23)c(C#N)c1C,0.1,20.1*,11.0,-22.8,2.8,.,.,OXTR agonist cf=17.2;V1aR counter 3x=13.1
COc1cc(OC)c(OC)cc1CCC(C)NCCC(c1ccccc1)c1ccccc1 (stereo not drawn),.,21.7*,18.1,-24.1,.,.,.,OXTR agonist cf=7.0;V1aR counter 3x=10.4
COc1ccc(C(=O)CSc2nnc(Cn3cnc4ccccc43)o2)cc1,4.3,19.8*,14.8,-23.1,7.9,.,.,OXTR agonist cf=9.9;V1aR counter 3x=9.8
COc1cccc(NC(=O)Nc2nc(SC(C)(C)C)ns2)c1,.,23.4*,18.2,-25.8,.,.,.,OXTR agonist cf=13.1;V1aR counter 3x=11.0
Cc1ccccc1CNS(=O)(=O)c1csc(C(N)=O)c1,.,0.6,13.7,-2.3,.,.,.,
O=C(C1CCN(S(=O)(=O)c2ccc(F)cc2)CC1)N1CCOCC1,0.9,0.4,1.2,-9.8,0.4,.,.,
N#C/C(=C\c1ccc(N2CCOCC2)c([N+](=O)[O-])c1)c1nc2ccccc2[nH]1,0.6,2.1,4.8,-7.3,1.4,.,.,
Oc1c(C=C2N=c3ccccc3=N2)sc(=S)n1-c1ccccc1,-0.1,2.8,0.8,-0.4,0.9,.,.,
COc1ccc(-c2cc3ccccc3s2)cc1[C@H]1[C@H]2C=CC[C@@H](C)[C@@H]2C(=O)N1Cc1ccccc1,.,-0.6,0.5,-1.7,.,.,.,
Fc1ccc2cnc(-c3ccccc3)c(-c3cc(C(F)(F)F)cc(C(F)(F)F)c3)c2c1,.,-0.1,-0.1,7.2,.,.,.,
CC1=C/C(=N\OS(=O)(=O)c2ccccc2)C(C)=CC1=O,13.3*,19.9*,11.2,-21.6,12.9,20.2*,41.6*,OXTR agonist cf=9.1;V1aR counter 3x=11.3
CC(=O)c1sc(NC(=O)C2(F)C(F)(F)C(F)(F)C(F)(F)C(F)(F)C2(F)F)nc1C,21.7*,20.9*,11.0,-11.4,18.6,30.9*,15.7*,OXTR agonist cf=15.8;V1aR counter 3x=11.1
O=C(N/N=C/c1ccoc1)c1ccccc1F,.,0.0,0.5,0.0,.,.,.,
SMILES,TRPML3 agonist,OXTR ag,V1R ag counter,OXTR potentiate,zfTRPN1 agonist,TRPN1 counter,TRPML3 confirm,others
O=C(Nc1cccc(Cl)c1)Nc1cccc(Cl)c1,4.8,14.4,9.3,-22.1,10.4,.,.,
CC1=CC(C)(C)N(C(=O)CSc2nnc(-c3ccc(C)cc3)o2)c2ccc(C)cc21,61.8*,-1.4,0.1,-19.6,-0.5,-1.9,48.6*,
COc1cccc(-n2cnc3scc(-c4cccs4)c3c2=O)c1,-1.1,-1.5,-1.2,-7.9,-1.8,.,.,
O=S(=O)(Nc1ccccc1)c1cccc2nsnc12,.,0.3,-0.2,-5.1,.,.,.,
CCOc1ccc(CN(C)c2ccc(S(=O)(=O)N3CCN(C)CC3)cc2[N+](=O)[O-])cc1OC,.,22.3*,12.4,-11.6,.,.,.,OXTR agonist cf=10.2;V1aR counter 3x=8.9
CCCc1nnc(NC(=O)Cn2c(=O)oc3ccccc32)s1,0.8,7.8,5.2,-20.9,0.8,.,.,
C=CCN1C(=O)/C(=C/c2ccc(OC(C)=O)c(OCC)c2[N+](=O)[O-])SC1=S,12.2*,.,.,.,18.5,19.2*,7.0,
Cc1cc(N2C(=O)C3C4c5ccccc5C(c5ccccc54)C3C2=O)no1 (stereo not drawn),12.9*,-1.6,-0.4,-6.4,-2.9,-0.8,8.9,
COc1cc(NC(=O)Cc2nn(C)c(=O)c3ccccc23)cc(OC)c1OC,0.5,0.5,2.0,-7.1,1.4,.,.,
